Results: ChEMBL document CHEMBL3272230, “Hypoglycemic alpha-cycloalkylphenylmehtyl, furanalkyl, and thiophenealkyl lactamimides” (1976)

Experiments:
Format in all cases: functional
Rattus norvegicus [1] = test: Hypoglycemic activity in fasted glucose primed Sprague-Dawley rat assessed as plasma glucose level at 100 mg/kg administered via oral gavage measured after 2 hrs by glucose-oxidase method relative to control
In short: (§1)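 Young male Sprague-Dawley rats, 105-115 g, fasted overnight. Glucose 1 g/kg given subcutaneously, then test compound immediately by gavage. Blood taken 2 h later and plasma glucose measured by glucose oxidase. Six treated rats per group against six glucose-primed controls given vehicle only by gavage. Result expressed as % reduction versus control; values over 20% significant at p ≤ 0.05.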

Rattus norvegicus [2] = test: Hypoglycemic activity in fasted glucose primed Sprague-Dawley rat assessed as plasma glucose level at 12.5 mg/kg administered via oral gavage measured after 2 hrs by glucose-oxidase method relative to control; in short: as §1
Rattus norvegicus [3] = test: Hypoglycemic activity in fasted glucose primed Sprague-Dawley rat assessed as plasma glucose level at 50 mg/kg administered via oral gavage measured after 2 hrs by glucose-oxidase method relative to control; in short: as §1
Rattus norvegicus [4] = test: Hypoglycemic activity in fasted glucose primed Sprague-Dawley rat assessed as plasma glucose level at 25 mg/kg administered via oral gavage measured after 2 hrs by glucose-oxidase method relative to control; in short: as §1
Rattus norvegicus [5] = test: Hypoglycemic activity in fasted glucose primed Sprague-Dawley rat assessed as plasma glucose level at 200 mg/kg administered via oral gavage measured after 2 hrs by glucose-oxidase method relative to control; in short: as §1
Rattus norvegicus [6] = test: Hypoglycemic activity in fasted glucose primed Sprague-Dawley rat assessed as plasma glucose level at 6 mg/kg administered via oral gavage measured after 2 hrs by glucose-oxidase method relative to control

SMILES	inhibition in vivo at 100 mg/kg (Rattus norvegicus [1]) [%]	inhibition in vivo at 12.5 mg/kg (Rattus norvegicus [2]) [%]	inhibition in vivo at 50 mg/kg (Rattus norvegicus [3]) [%]	inhibition in vivo at 25 mg/kg (Rattus norvegicus [4]) [%]	inhibition in vivo at 200 mg/kg (Rattus norvegicus [5]) [%]	inhibition in vivo at 6 mg/kg (Rattus norvegicus [6]) [%]
c1csc(C(/N=C2\CCCCCCN2)C2CC2)c1 (stereo unspecified)	50	17				
c1ccc(C(/N=C2\CCCCCN2)C2CCCCCC2)cc1 (stereo unspecified)	6					
CC(Cc1cccs1)/N=C1\CCCCCN1 (stereo unspecified)	41	0				
c1ccc(C(/N=C2\CCCCCCN2)C2CC2)cc1 (stereo unspecified)	58	0	46	26		
CCC(Cc1cccs1)/N=C1\CCCCCCCN1 (stereo unspecified)	68	31				
COc1ccc(C(/N=C2\CCC(C(C)(C)C)CCN2)C2CC2)cc1 (stereo unspecified)	17					
CC(/N=C1\CCCCCN1)C(C)c1cccs1 (stereo unspecified)	46	0				
CCC(Cc1cccs1)/N=C1\CCCCCCN1 (stereo unspecified)	44					
c1ccc(C(/N=C2\CCCCCN2)c2cccs2)cc1 (stereo unspecified)	50	23	46	36		
c1ccc(C(/N=C2\CCCCCCCCCCCN2)c2cccs2)cc1 (stereo unspecified)	4					
c1ccc(C(/N=C2\CCCCCN2)C2CCCC2)cc1 (stereo unspecified)	46	12				
c1ccc(C(/N=C2\CCCCN2)c2cccs2)cc1 (stereo unspecified)	32	13		31		
c1csc(C(/N=C2\CCCCCN2)C2CC2)c1 (stereo unspecified)	44	33				
COc1ccc(C(/N=C2\CCCCCN2)C2CC2)cc1 (stereo unspecified)	40	1				
c1ccc2c(C(/N=C3\CCCCCN3)C3CC3)cccc2c1 (stereo unspecified)	21					
c1coc(C/N=C2\CCCCCN2)c1	0				0	
c1ccc(C(/N=C2\CCCCCN2)c2ccco2)cc1 (stereo unspecified)	52	5	37	34		
c1ccc(C(/N=C2\CCCCN2)C2CC2)cc1 (stereo unspecified)	36	1	33	23		

SMILES	inhibition in vivo at 100 mg/kg (Rattus norvegicus [1]) [%]	inhibition in vivo at 12.5 mg/kg (Rattus norvegicus [2]) [%]	inhibition in vivo at 50 mg/kg (Rattus norvegicus [3]) [%]	inhibition in vivo at 25 mg/kg (Rattus norvegicus [4]) [%]	inhibition in vivo at 200 mg/kg (Rattus norvegicus [5]) [%]	inhibition in vivo at 6 mg/kg (Rattus norvegicus [6]) [%]
Cc1ccc(C(/N=C2\CCCCCCCN2)C2CC2)c(C)c1 (stereo unspecified)	61	17	47	37		
c1ccc(C(/N=C2\CCCCCCN2)c2ccco2)cc1 (stereo unspecified)	61	22	42	29		
c1ccc(C(/N=C2\CCCCN2)c2ccco2)cc1 (stereo unspecified)	27	13	28	10		
Cc1ccc(C(/N=C2\CCCCCN2)C2CC2)c(C)c1 (stereo unspecified)	56	14	43	29		
CCC(Cc1cccs1)/N=C1\CCCCN1 (stereo unspecified)	42	9				
CCC(Cc1cccs1)/N=C1\CCCCCN1 (stereo unspecified)	54	10				
c1csc(C(/N=C2\CCCCN2)C2CC2)c1 (stereo unspecified)	28					
CCC(Cc1cccs1)/N=C1\CCCN1 (stereo unspecified)	35					
c1ccc(C(/N=C2\CCCCCCN2)c2cccs2)cc1 (stereo unspecified)	41	29	37	37		
c1ccc(C(/N=C2\CCCCCN2)C2CCCCC2)cc1 (stereo unspecified)	0					
c1ccc(C(/N=C2\CCCCCN2)C2CC2)cc1 (stereo unspecified)	51	5	41	18		
C1CCN/C(=N/[C@@H]2CCC[C@@H]2C2CCCCC2)CC1	53	33	49	42		13
c1ccc(C(/N=C2\CCCCCN2)C2CCC2)cc1 (stereo unspecified)	44	14				
c1ccc(C(/N=C2\CCCCN2)c2ccccc2)cc1	46	41	52	42		12
C=CCC(Cc1cccs1)/N=C1\CCCCCN1 (stereo unspecified)	65	14	49			
CCCCNC(=O)NS(=O)(=O)c1ccc(C)cc1 [TOLBUTAMIDE]	41	16	43	29		
CCC(Cc1cccs1)/N=C1\CCC(C(C)(C)C)CCN1 (stereo unspecified)	32					
